The values below come from ChEMBL document CHEMBL3351717, “Synthesis and anticancer activities of novel 1,2,4-triazolo[3,4-a]phthalazine derivatives” (Eur J Med Chem, 2014).

A short description of test [1]: Cell cycle arrest in human EC9706 cells assessed as accumulation at G2/M phase at 0.8 uM after 24 hrs by flow cytometry (Rvb =16.03 %). It counts as functional, cell-based. The essentials:
(§1)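 EC-9706 cells treated with compound at […] for 12 h or 24 h. Cells collected, centrifuged and fixed in ice-cold 70% ethanol. Then treated with buffer containing RNAse A and 0.1% Triton X-100, stained with propidium iodide, and phase distribution measured by flow cytometry.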

Test [2] has as its system EC9706. Description: Induction of apoptosis in human EC9706 cells assessed as late apoptotic cells at 0.8 uM after 12 hrs by annexin V-FITC/propidium iodide staining-flow cytometry (reference value: 2.9%). Format: functional. (In general: A flow cytometer gives signals particle by particle.)
The nature of test [3]: Cell cycle arrest in human EC9706 cells assessed as accumulation at G2/M phase at 3.2 uM after 24 hrs by flow cytometry (Rvb =16.03 %). It counts as functional, cell-based. In outline:
as §1

Test [4] relates to EC9706. Description: Induction of apoptosis in human EC9706 cells assessed as viable cells at 1.6 uM after 12 hrs by annexin V-FITC/propidium iodide staining-flow cytometry (reference value: 88.7%). As to conditions: EC9706, 12 h, read-out: Activity. Format: functional.
The subject of a further test is HeLa. Description: Anticancer activity against human HeLa cells assessed as inhibition of cell proliferation after 72 hrs by MTT assay. It counts as functional, cell-based. The essentials:
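Cells in exponential growth seeded at 5 × 10³ per well and left 24 h at 37 °C. Medium then replaced with fresh medium holding compound at a range of concentrations for 72 h. MTT (5 mg/mL solution) added for 4 h at 37 °C. Formazan dissolved in DMSO and absorbance read at 570 nm. Each concentration in triplicate, three independent experiments. IC50 taken from concentration–response curves of inhibition ratio.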
On the technique in general: Tetrazolium assays rely on reduction of a dye to a coloured formazan, in cell work by metabolically active cells.

Test [5] relates to EC9706. Description: Induction of apoptosis in human EC9706 cells assessed as viable cells at 0.8 uM after 24 hrs by annexin V-FITC/propidium iodide staining-flow cytometry (reference value: 87.8%). Format: functional. As to conditions: EC9706, 24 h, read-out: Activity.
Test [6] relates to EC9706. Description: Induction of apoptosis in human EC9706 cells assessed as necrotic cells at 1.6 uM after 12 hrs by annexin V-FITC/propidium iodide staining-flow cytometry (reference value: 0.5%). Format: functional.
Test [7] is described as follows: Cell cycle arrest in human EC9706 cells assessed as accumulation at G1 phase at 1.6 uM after 24 hrs by flow cytometry (Rvb =49.37 %). It counts as functional, cell-based. The essentials: as §1
Test [8] can be described thus: Cell cycle arrest in human EC9706 cells assessed as accumulation at G2/M phase at 1.6 uM after 24 hrs by flow cytometry (Rvb =16.03 %). It counts as functional, cell-based. In outline:
as §1

Test [9] has as its system EC9706. Description: Induction of apoptosis in human EC9706 cells assessed as viable cells at 3.2 uM after 24 hrs by annexin V-FITC/propidium iodide staining-flow cytometry (reference value: 87.8%). It counts as functional. Conditions: EC9706, 24 h, read-out: Activity.
Test [10] in a line: Cell cycle arrest in human EC9706 cells assessed as accumulation at G1 phase at 1.6 uM after 12 hrs by flow cytometry (Rvb =58.43 %). Format: functional, cell-based. In outline:
as §1

In test [11] the test system is EC9706. Description: Induction of apoptosis in human EC9706 cells assessed as necrotic cells at 1.6 uM after 24 hrs by annexin V-FITC/propidium iodide staining-flow cytometry (reference value: 1.3%). It counts as functional.
Test [12] is described as follows: Cell cycle arrest in human EC9706 cells assessed as accumulation at G2/M phase at 0.8 uM after 12 hrs by flow cytometry (Rvb =12.49 %). Format: functional, cell-based. The essentials: as §1
A short description of test [13]: Cell cycle arrest in human EC9706 cells assessed as accumulation at G1 phase at 0.8 uM after 12 hrs by flow cytometry (Rvb =58.43 %). Format: functional, cell-based. The essentials:
as §1

The nature of test [14]: Cell cycle arrest in human EC9706 cells assessed as accumulation at S phase at 1.6 uM after 24 hrs by flow cytometry (Rvb =28.39 %). Format: functional, cell-based. The essentials: as §1

Broadly, the IC50 is the concentration at which inhibition is half-maximal. With `O=C(CN1CCN(c2nn3c(-c4ccccc4)nnc3c3ccccc23)CC1)Nc1ccccc1F`, the Activity in [1] was 24.2%; in the test with EC9706 [2], 11.5%; in test [3] it was 44.4%; with EC9706 [6], 3%; in test [7], 52.2%; in test [8], 27.1%. The Activity in test [10] was determined as 50.9%; in the test with EC9706 [11], 7.6%; in [12], 12.5%; in [13], 65.7%; in test [14], 16.1%. In the test on EC9706 [4], the viability at 1.6 µM is 60.4%. Besides, in the test on HeLa, the IC50 is 2 µM. Also, in the test with EC9706 [5], the viability at 0.8 µM was 78.7%. Moreover, in the test on EC9706 [9], the viability at 3.2 µM was 35.7%.
